# What was measured:
# LNCaP [1] = test: Biodistribution in LNCAP cells in C.B.-17/Icr +/+ Jcl mouse xenografted with human LNCAP and PC3 cells at 25.9 MBq, iv after 30 mins by SPECT/CT analysis; format: ADME, organism-based; conditions: in vivo, 0.5 h
# Procedure, shortened: (§1)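 Anaesthetised (2.5% isoflurane) LNCaP/PC-3 tumour-bearing mice (20–25 g), kept on a heating pad, given ¹²³I tracer (25.9 MBq in 0.10 mL saline) iv by tail vein, with or without 50 mg/kg 2-PMPA. Pinhole SPECT acquired over 30–64 min (159 keV ±10% window, 32 projections × 60 s, 360°), then CT; images reconstructed by 3D OSEM.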
# PC-3 = test: Biodistribution in PC3 cells in C.B.-17/Icr +/+ Jcl mouse xenografted with human LNCAP and PC3 cells at 25.9 MBq, iv after 30 mins by SPECT/CT analysis in presence of 2-PMPA; format: ADME, organism-based; conditions: in vivo, 0.5 h; procedure, shortened: as §1
# LNCaP [2] = test: Biodistribution in LNCAP cells in C.B.-17/Icr +/+ Jcl mouse xenografted with human LNCAP and PC3 cells at 25.9 MBq, iv after 30 mins by SPECT/CT analysis in presence of 2-PMPA; format: ADME, organism-based; conditions: in vivo, 0.5 h; procedure, shortened: as §1
# [3] = target: T1, Glutamate carboxypeptidase 2 (Homo sapiens, UniProt Q04609); test: Displacement of [125I]-DCIT from PSMA in human LNCaP cells after 1 hr by gamma counting
# Blood = test: Biodistribution in blood of C.B.-17/Icr […] Jcl mouse xenografted with human LNCAP and PC3 cells after 30 mins; format: ADME, organism-based; conditions: in vivo, 0.5 h
# [4] = Distribution coefficient, log D of the compound; format: physicochemical; conditions: octanol/water
# LNCaP [5] = test: Biodistribution in LNCAP cells in C.B.-17/Icr +/+ Jcl mouse xenografted with human LNCAP and PC3 cells after 2 mins to 3 hrs; format: ADME, organism-based; conditions: in vivo
# Procedure, shortened: (§2)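 ¹²⁵I-labelled tracer given iv by tail vein to mice (22–24 g) bearing LNCaP (left shoulder) and PC-3 (right shoulder) xenografts of about 5–10 mm, grown from 1–5 × 10⁶ cells in 1:1 Matrigel. n=4 per time point; decapitated at 2 min, 30 min, 1, 3, 6 h. Tissues weighed and counted; uptake as %ID/g, mean ± SD.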
# Kidney [6] = test: Biodistribution in kidney of C.B.-17/Icr […] Jcl mouse xenografted with human LNCAP and PC3 cells after 2 mins to 3 hrs; format: ADME, organism-based; conditions: in vivo; procedure, shortened: as §2
# [7] = target: T1, Glutamate carboxypeptidase 2; test: Binding affinity to PSMA in human LNCaP cells after 1 hr by gamma counting; format: cell-based
# Procedure, shortened: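 LNCaP cells plated at 4 × 10⁵ cells/well and grown 48 h (37 °C/5% CO₂), then washed with RPMI 1640 containing 0.5% BSA. Saturation binding used ¹²⁵I-labelled ligand (specific activity 81.4 kBq/nmol), 1 h at 37 °C; nonspecific binding measured with 100 µM non-radioactive iodinated compound. Cells washed, lysed in 0.2 N NaOH, gamma-counted; Kd from Scatchard plots.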
# Liver = test: Drug excretion in C.B.-17/Icr […] Jcl mouse liver xenografted with human LNCAP and PC3 cells; format: ADME, tissue-based; conditions: in vivo
# Kidney [8] = test: Drug excretion in C.B.-17/Icr […] Jcl mouse kidney xenografted with human LNCAP and PC3 cells; format: ADME, tissue-based; conditions: in vivo
# LNCaP [9] = test: Biodistribution in LNCAP cells in C.B.-17/Icr […] Jcl mouse xenografted with human LNCAP and PC3 cells after 30 to 60 mins; format: ADME, organism-based; conditions: in vivo
# Liver (Mus musculus) = test: Biodistribution in liver of C.B.-17/Icr […] Jcl mouse xenografted with human LNCAP and PC3 cells after 30 to 60 mins; conditions: in vivo
# Intestine = test: Biodistribution in intestine of C.B.-17/Icr […] Jcl mouse xenografted with human LNCAP and PC3 cells after 30 to 60 mins; format: ADME, organism-based; conditions: in vivo
# T1 sequence (Q04609 whole entry): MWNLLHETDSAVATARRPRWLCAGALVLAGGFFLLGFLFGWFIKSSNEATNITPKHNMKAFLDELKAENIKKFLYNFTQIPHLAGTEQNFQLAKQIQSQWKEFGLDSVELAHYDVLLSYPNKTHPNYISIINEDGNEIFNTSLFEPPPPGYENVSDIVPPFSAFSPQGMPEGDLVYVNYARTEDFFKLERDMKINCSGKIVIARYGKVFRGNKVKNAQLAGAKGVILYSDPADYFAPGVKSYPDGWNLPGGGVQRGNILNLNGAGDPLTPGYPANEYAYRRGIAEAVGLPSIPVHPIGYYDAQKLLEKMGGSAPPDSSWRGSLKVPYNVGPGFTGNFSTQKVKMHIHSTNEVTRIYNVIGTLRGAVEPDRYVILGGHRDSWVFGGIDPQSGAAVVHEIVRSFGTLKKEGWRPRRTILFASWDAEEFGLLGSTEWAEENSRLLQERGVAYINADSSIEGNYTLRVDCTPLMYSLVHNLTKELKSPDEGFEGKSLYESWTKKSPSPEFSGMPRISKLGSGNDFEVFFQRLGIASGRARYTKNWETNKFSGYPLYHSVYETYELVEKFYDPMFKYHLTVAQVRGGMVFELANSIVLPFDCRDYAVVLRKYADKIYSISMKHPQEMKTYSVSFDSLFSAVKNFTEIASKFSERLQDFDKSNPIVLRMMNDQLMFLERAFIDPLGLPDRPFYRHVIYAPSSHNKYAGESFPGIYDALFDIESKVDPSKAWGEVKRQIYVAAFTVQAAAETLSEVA
structure (smiles),measurement,setting,value
O=C(O)CC[C@H](NC(=O)N[C@@H](CSC1CC(=O)N(CCCC[C@H](NC(=O)CNC(=O)c2cccc([123I])c2)C(=O)O)C1=O)C(=O)O)C(=O)O (some centres undefined),Drug uptake,LNCaP [1],Active
same,Drug uptake,PC-3,Not Active
same,Drug uptake,LNCaP [2],Not Active
O=C(O)CC[C@H](NC(=O)N[C@@H](CSC1CC(=O)N(CCCCCNC(=O)CNC(=O)c2cccc(I)c2)C1=O)C(=O)O)C(=O)O (some centres undefined),Ki,[3],7.91 nM
CNCC(=O)N[C@@H](CCCCN1C(=O)CC(SC[C@H](NC(=O)N[C@@H](CCC(=O)O)C(=O)O)C(=O)O)C1=O)C(=O)O (some centres undefined),Ki,[3],94.8 nM
O=C(O)CC[C@H](NC(=O)N[C@@H](CSC1CC(=O)N(CCCC[C@H](NC(=O)CNC(=O)c2cccc(I)c2)C(=O)O)C1=O)C(=O)O)C(=O)O (some centres undefined),Ki,[3],4.97 nM
O=C(O)CC[C@H](NC(=O)N[C@@H](CSC1CC(=O)N(CCCC[C@H](NC(=O)CNC(=O)c2ccccc2)C(=O)O)C1=O)C(=O)O)C(=O)O (some centres undefined),Ki,[3],8.06 nM
O=C(O)CC[C@H](NC(=O)N[C@@H](CS)C(=O)O)C(=O)O,Ki,[3],376 nM
CN1C(=O)CC(SC[C@H](NC(=O)N[C@@H](CCC(=O)O)C(=O)O)C(=O)O)C1=O (some centres undefined),Ki,[3],62.1 nM
O=C(O)CC[C@H](NC(=O)N[C@@H](CSC1CC(=O)N(CCCC[C@H](NC(=O)CCNC(=O)c2cccc(I)c2)C(=O)O)C1=O)C(=O)O)C(=O)O (some centres undefined),Ki,[3],6.26 nM
O=C(O)CC[C@H](NC(=O)N[C@@H](CCCCNCc1ccc([125I])cc1)C(=O)O)C(=O)O,Drug uptake,Blood,Active
same,logD,[4],-2.91
same,Drug uptake,LNCaP [5],Active
same,Drug uptake,Kidney [6],Active
same,Kd,[7],20.4 nM
same,Drug excretion,Liver,Not Active
same,Drug excretion,Kidney [8],Active
O=C(O)CC[C@H](NC(=O)N[C@@H](CSC1CC(=O)N(CCCC[C@H](NC(=O)c2cccc(I)c2)C(=O)O)C1=O)C(=O)O)C(=O)O (some centres undefined),Ki,[3],2.79 nM
O=C(O)CC[C@H](NC(=O)N[C@@H](CSC1CC(=O)N(CCCC[C@H](NC(=O)CCCCNC(=O)c2cccc(I)c2)C(=O)O)C1=O)C(=O)O)C(=O)O (some centres undefined),Ki,[3],2.14 nM
O=C(O)CC[C@H](NC(=O)N[C@@H](Cc1ccc(O)c([125I])c1)C(=O)O)C(=O)O,Kd,[7],143 nM
O=C(O)CC[C@H](NC(=O)N[C@@H](CSC1CC(=O)N(CCCCCNC(=O)CNC(=O)c2cccc([125I])c2)C1=O)C(=O)O)C(=O)O (some centres undefined),Drug uptake,LNCaP [9],Active
same,Drug uptake,Liver (Mus musculus),Active
same,Drug uptake,Intestine,Active
O=C(O)CC[C@H](NC(=O)N[C@@H](CSC1CC(=O)N(CCCC[C@H](NC(=O)CCCNC(=O)c2cccc(I)c2)C(=O)O)C1=O)C(=O)O)C(=O)O (some centres undefined),Ki,[3],2.95 nM
